Experimental data from ChEMBL document CHEMBL1123969, “Cardiovascular effects of new water-soluble derivatives of forskolin” (J Med Chem, 1988).
Converted amounts (≈) assume the structure as drawn.

Columns and labels:
Cavia porcellus [1] = organism: Cavia porcellus; experiment: Positive inotropic activity in spontaneously beating guinea pig atria; type: functional, organism-based
In short: (§1)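 Guinea pig atria, spontaneously beating, in Ringer solution at 32 °C gassed with 95% O2/5% CO2. Isometric force recorded at 0.5–1 g initial tension after 30 min stabilization. Compounds in water or propylene glycol given cumulatively at 0.01–30 μg/mL, with 7 min contact per dose. EC50 for a 50% force increase taken graphically from the dose-response curve, in triplicate.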

Felis catus = experiment: Effective dose for lowering blood pressure in anesthetized cat when administered intravenously; type: functional; details: iv
In short: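 Cats of either sex, 3–4 kg, under ether induction and chloralose (70 mg/kg iv). Compounds in distilled water or propylene glycol were given iv via the femoral vein at 0.01–10 mg/kg. Fall in mean arterial pressure read 10 min post-dose. ED20 taken graphically from the log dose-response curve, with doses run in triplicate.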

Cavia porcellus [2] = organism: Cavia porcellus; experiment: Positive inotropic activity was assessed in spontaneously beating guinea pig atria; NA=Not active; type: functional, organism-based; in short: as §1

| Structure (SMILES) | EC50 (Cavia porcellus [1]) [µg/mL] | EC50 (Cavia porcellus [2]) | ED20 (Felis catus) [mg/kg] |
| --- | --- | --- | --- |
| CC(CCc1ccc(O)cc1)NCCc1ccc(O)c(O)c1 (centres undefined) [DOBUTAMINE] | 0.3 (≈ 0.995 µM) | – | – |
| C=C[C@@]1(C)CC(=O)[C@]2(O)C3(C)C(C(O)C(OC(=O)CCCCCCCCCCCN4CCOCC4)[C@@]2(C)O1)C(C)(C)CC[C@@H]3O.Cl (some centres undefined) | – | Not Active | 1.6 |
| C=C[C@@]1(C)CC(=O)[C@]2(O)C3(C)C(C(O)C(OC(=O)CN4CCSCC4)[C@@]2(C)O1)C(C)(C)CC[C@@H]3O.Cl (some centres undefined) | > 30 | – | 3 |
| C=C[C@@]1(C)CC(=O)[C@]2(O)C3(C)C(C(O)C(OC(=O)CN4CCC(O)CC4)[C@@]2(C)O1)C(C)(C)CC[C@@H]3O.Cl (some centres undefined) | > 30 | – | 3 |
| Nc1cc(N2CCCCC2)nc(N)[n+]1[O-] [MINOXIDIL] | – | – | 0.9 |
| C=C[C@@]1(C)CC(=O)[C@]2(O)C3(C)C(C(OC(=O)CN4CCCCCC4)C(O)[C@@]2(C)O1)C(C)(C)CC[C@@H]3O.Cl (some centres undefined) | 1.9 | – | 1 |
| C=C[C@@]1(C)CC(=O)[C@]2(O)C3(C)C(C(OC(=O)CCCCN4CCCCC4)C(O)[C@@]2(C)O1)C(C)(C)CC[C@@H]3O.Cl (some centres undefined) | > 30 | – | 1 |
| C=C[C@@]1(C)CC(=O)[C@]2(O)C3(C)C(C(O)C(OC(=O)Cn4cnc5c4c(=O)n(C)c(=O)n5C)[C@@]2(C)O1)C(C)(C)CC[C@@H]3O (some centres undefined) | 0.74 (≈ 1.26 µM) | – | 3 |
| C=C[C@@]1(C)CC(=O)[C@]2(O)C3(C)C(C(O)C(OC(=O)CCN4CCOCC4)[C@@]2(C)O1)C(C)(C)CC[C@@H]3O.Cl (some centres undefined) | – | Not Active | – |
| C=C[C@@]1(C)CC(=O)[C@]2(O)C3(C)C(C(OC(=O)CN4CCC(NC(=O)c5ccccc5)CC4)C(O)[C@@]2(C)O1)C(C)(C)CC[C@@H]3O (some centres undefined) | 1.2 (≈ 1.96 µM) | – | 4 |
| C=C[C@@]1(C)CC(=O)[C@]2(O)C3(C)C(C(O)C(OC(=O)CN4CCCCC4)[C@@]2(C)O1)C(C)(C)CC[C@@H]3O.Cl (some centres undefined) | > 30 | – | 10 |
| C=C[C@@]1(C)CC(=O)[C@]2(O)C3(C)C(C(O)C(OC(=O)CCCN4CCCCC4)[C@@]2(C)O1)C(C)(C)CC[C@@H]3O.Cl (some centres undefined) | > 30 | – | 0.3 |
| C=C[C@@]1(C)CC(=O)[C@]2(O)C3(C)C(C(OC(=O)CNCc4ccccc4)C(O)[C@@]2(C)O1)C(C)(C)CC[C@@H]3O.Cl (some centres undefined) | 10 | – | 3.5 |
| C=C[C@@]1(C)CC(=O)[C@]2(O)C3(C)C(C(O)C(OC(=O)CCN4CCCCC4)[C@@]2(C)O1)C(C)(C)CC[C@@H]3O.Cl (some centres undefined) | 1 | – | – |
| C=C[C@@]1(C)CC(=O)[C@]2(O)C3(C)C(C(O)C(OC(=O)CN4CCC(C)CC4)[C@@]2(C)O1)C(C)(C)CC[C@@H]3O.Cl (some centres undefined) | > 30 | – | 10 |
| C=C[C@@]1(C)CC(=O)[C@]2(O)C3(C)C(C(OC(=O)CN4CCSCC4)C(O)[C@@]2(C)O1)C(C)(C)CC[C@@H]3O.Cl (some centres undefined) | 1.5 | – | 5 |
| C=C[C@@]1(C)CC(=O)[C@]2(O)C3(C)C(C(O)C(OC(=O)C(C)N4CCCCC4)[C@@]2(C)O1)C(C)(C)CC[C@@H]3O (some centres undefined) | > 30 | – | 4.5 |

Second part, led by results:

| EC50 (Cavia porcellus [1]) [µg/mL] | EC50 (Cavia porcellus [2]) | Structure (SMILES) | ED20 (Felis catus) [mg/kg] |
| --- | --- | --- | --- |
| – | Not Active | C=C[C@@]1(C)CC(=O)[C@]2(O)C3(C)C(C(OC(=O)CCCN4CCCCC4)C(O)[C@@]2(C)O1)C(C)(C)CC[C@@H]3O.Cl (some centres undefined) | 3 |
| 10 | – | C=C[C@@]1(C)CC(=O)[C@]2(O)C3(C)C(C(O)C(OC(=O)CN(CC)CC)[C@@]2(C)O1)C(C)(C)CC[C@@H]3O.Cl (some centres undefined) | 2 |
| > 30 | – | C=C[C@@]1(C)CC(=O)[C@]2(O)C3(C)C(C(OC(=O)C(C)N4CCOCC4)C(O)[C@@]2(C)O1)C(C)(C)CC[C@@H]3O.Cl (some centres undefined) | 3 |
| > 30 | – | C=C[C@@]1(C)CC(=O)[C@]2(O)C3(C)C(C(O)C(OC(=O)Cn4nnc5ccccc54)[C@@]2(C)O1)C(C)(C)CC[C@@H]3O (some centres undefined) | 3 |
| > 30 | – | C=C[C@@]1(C)CC(=O)[C@]2(O)C3(C)C(C(O)C(OC(=O)CNC(C)(C)C)[C@@]2(C)O1)C(C)(C)CC[C@@H]3O.Cl (some centres undefined) | 1 |
| 10 | – | C=C[C@@]1(C)CC(=O)[C@]2(O)C3(C)C(C(O)C(OC(=O)CCCN4CCOCC4)[C@@]2(C)O1)C(C)(C)CC[C@@H]3O.Cl (some centres undefined) | 1.8 |
| 0.2 | – | C=C[C@@]1(C)CC(=O)[C@]2(O)C3(C)C(C(OC(=O)CCN4CCN(C)CC4)C(O)[C@@]2(C)O1)C(C)(C)CC[C@@H]3O.Cl (some centres undefined) | 1.4 |
| 30 | – | C=C[C@@]1(C)CC(=O)[C@]2(O)C3(C)C(C(OC(=O)CN4CCN(C)CC4)C(O)[C@@]2(C)O1)C(C)(C)CC[C@@H]3O.Cl (some centres undefined) | 1.3 |
| > 10 | – | C=C[C@@]1(C)CC(=O)[C@]2(O)C3(C)C(C(O)C(OC(=O)CNc4ccccc4)[C@@]2(C)O1)C(C)(C)CC[C@@H]3O (some centres undefined) | 2 |
| > 30 | – | C=C[C@@]1(C)CC(=O)[C@]2(O)C3(C)C(C(O)C(OC(=O)CCN4C(=O)c5ccccc5C4=O)[C@@]2(C)O1)C(C)(C)CC[C@@H]3O (some centres undefined) | 10 |
| > 30 | – | C=C[C@@]1(C)CC(=O)[C@]2(O)C3(C)C(C(O)C(OC(=O)CN4CCCC(C)C4)[C@@]2(C)O1)C(C)(C)CC[C@@H]3O.Cl (some centres undefined) | 10 |
| – | Not Active | C=C[C@@]1(C)CC(=O)[C@]2(O)C3(C)C(C(O)C(OC(=O)Cn4cc(C(=O)OCC)c(=O)c5ccc(C(F)(F)F)cc54)[C@@]2(C)O1)C(C)(C)CC[C@@H]3O (some centres undefined) | – |
| 2 (≈ 3.02 µM) | – | C=C[C@@]1(C)CC(=O)[C@]2(O)C3(C)C(C(O)C(OC(=O)Cn4c(=O)c5c(ncn5COCCOC)n(C)c4=O)[C@@]2(C)O1)C(C)(C)CC[C@@H]3O (some centres undefined) | 6 |
| 30 | – | C=C[C@@]1(C)CC(=O)[C@]2(O)C3(C)C(C(O)C(OC(=O)CCCCN4CCCCC4)[C@@]2(C)O1)C(C)(C)CC[C@@H]3O.Cl (some centres undefined) | 1 |
| 3 (≈ 5.1 µM) | – | C=C[C@@]1(C)CC(=O)[C@]2(O)C3(C)C(C(OC(=O)Cn4cnc5c4c(=O)n(C)c(=O)n5C)C(O)[C@@]2(C)O1)C(C)(C)CC[C@@H]3O (some centres undefined) | 4.5 |
| 3 | – | C=C[C@@]1(C)CC(=O)[C@]2(O)C3(C)C(C(OC(=O)CN4CCCC4)C(O)[C@@]2(C)O1)C(C)(C)CC[C@@H]3O.Cl (some centres undefined) | 1 |
| 3 | – | C=C[C@@]1(C)CC(=O)[C@]2(O)C3(C)C(C(O)C(OC(=O)C(C)(C)N4CCOCC4)[C@@]2(C)O1)C(C)(C)CC[C@@H]3O.Cl (some centres undefined) | 1.8 |
| > 30 | – | C=C[C@@]1(C)CC(=O)[C@]2(O)C3(C)C(C(OC(=O)CN4CCCC(C)C4)C(O)[C@@]2(C)O1)C(C)(C)CC[C@@H]3O.Cl (some centres undefined) | 5.4 |
| > 30 | – | C=C[C@@]1(C)CC(=O)[C@]2(O)C3(C)C(C(O)C(OC(=O)CN4CCN(C)CC4)[C@@]2(C)O1)C(C)(C)CC[C@@H]3O.Cl (some centres undefined) | 0.9 |
| 0.9 (≈ 1.49 µM) | – | C=C[C@@]1(C)CC(=O)[C@]2(O)C3(C)C(C(O)C(OC(=O)C(C)n4cnc5c4c(=O)n(C)c(=O)n5C)[C@@]2(C)O1)C(C)(C)CC[C@@H]3O (some centres undefined) | 5 |
| – | Not Active | C=C[C@@]1(C)CC(=O)[C@]2(O)C3(C)C(C(O)C(OC(=O)CCN4CCN(C)CC4)[C@@]2(C)O1)C(C)(C)CC[C@@H]3O.Cl (some centres undefined) | – |
| 3 (≈ 5.12 µM) | – | C=C[C@@]1(C)CC(=O)[C@]2(O)C3(C)C(C(OC(=O)CN4CCC(O)(c5ccccc5)CC4)C(O)[C@@]2(C)O1)C(C)(C)CC[C@@H]3O (some centres undefined) | 5 |
| 1.8 | – | C=C[C@@]1(C)CC(=O)[C@]2(O)C3(C)C(C(O)C(OC(=O)CN4CCCC4)[C@@]2(C)O1)C(C)(C)CC[C@@H]3O.Cl (some centres undefined) | 4 |
